What was measured:
Assay type in all cases: functional
T47D = assay: Growth inhibition of human T47D cells assessed as cell growth at 10^-5 M after 48 hrs by SRB assay; conditions: read-out: Activity
[1] = Cytotoxicity against human OVCAR4 cells after 48 hrs by SRB assay; conditions: OVCAR-4, 48 h
Method in brief: (§1)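 NCI 60-cell-line panel of human tumour lines from nine cancer types. Continuous 48 h exposure at five 10-fold dilutions from 10^-4 to 10^-8 M, with 5-FU as positive control. SRB protein stain read spectrophotometrically at time zero, untreated control and each concentration. GI50, TGI and LC50 were derived from the [(Ti−Tz)/(C−Tz)]×100 growth relations, and out-of-range values are given as > or < the tested limits.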

HCT-116 [2] = assay: Growth inhibition of human HCT116 cells assessed as cell growth at 10^-7 M after 48 hrs by SRB assay; conditions: HCT-116, 48 h, read-out: Activity
SK-MEL-28 [3] = assay: Growth inhibition of human SK-MEL-28 cells assessed as cell growth at 10^-5 M after 48 hrs by SRB assay; conditions: SK-MEL-28, 48 h, read-out: Activity
[4] = Growth inhibition of human HOP92 cells assessed as cell growth at 10^-6 M after 48 hrs by SRB assay; conditions: HOP-92, 48 h, read-out: Activity
HOP-62 [5] = assay: Growth inhibition of human HOP62 cells assessed as cell growth at 10^-5 M after 48 hrs by SRB assay; conditions: HOP-62, 48 h, read-out: Activity
[6] = Growth inhibition of human OVCAR3 cells assessed as cell growth at 10^-4 M after 48 hrs by SRB assay; conditions: OVCAR-3, 48 h, read-out: Activity
[7] = Growth inhibition of human UACC257 cells assessed as cell growth at 10^-4 M after 48 hrs by SRB assay; conditions: UACC-257, 48 h, read-out: Activity
[8] = Growth inhibition of human LOXIMVI cells assessed as cell growth at 10^-8 M after 48 hrs by SRB assay; conditions: LOX IMVI, read-out: Activity
[9] = Growth inhibition of human UO31 cells assessed as cell growth at 10^-6 M after 48 hrs by SRB assay; conditions: UO-31, 48 h, read-out: Activity
SK-MEL-5 = assay: Growth inhibition of human SK-MEL-5 cells assessed as cell growth at 10^-4 M after 48 hrs by SRB assay; conditions: SK-MEL-5, 48 h, read-out: Activity
MCF7 = assay: Growth inhibition of human MCF7 cells assessed as cell growth at 10^-7 M after 48 hrs by SRB assay; conditions: MCF7, 48 h, read-out: Activity
SNB-75 = assay: Growth inhibition of human SNB75 cells assessed as cell growth at 10^-8 M after 48 hrs by SRB assay; conditions: SNB-75, 48 h, read-out: Activity
SK-MEL-28 [10] = assay: Cytotoxicity against human SK-MEL-28 cells after 48 hrs by SRB assay; conditions: SK-MEL-28, 48 h; method in brief: as §1
HCT-116 [11] = assay: Growth inhibition of human HCT116 cells assessed as cell growth at 10^-5 M after 48 hrs by SRB assay; conditions: HCT-116, 48 h, read-out: Activity
[12] = Growth inhibition of human SF539 cells assessed as cell growth at 10^-5 M after 48 hrs by SRB assay; conditions: SF-539, 48 h, read-out: Activity
NCI-H226 = assay: Cytotoxicity against human NCI-H226 cells after 48 hrs by SRB assay; conditions: NCI-H226, 48 h; method in brief: as §1
SW-620 = assay: Cytotoxicity against human SW620 cells after 48 hrs by SRB assay; conditions: SW-620, 48 h; method in brief: as §1
[13] = Growth inhibition of human Hs578T cells assessed as cell growth at 10^-8 M after 48 hrs by SRB assay; conditions: Hs-578T, read-out: Activity
HOP-62 [14] = assay: Growth inhibition of human HOP62 cells assessed as cell growth at 10^-6 M after 48 hrs by SRB assay; conditions: HOP-62, 48 h, read-out: Activity
MDA-MB-468 = assay: Growth inhibition of human MDA-MB-468 cells assessed as cell growth at 10^-7 M after 48 hrs by SRB assay; conditions: MDA-MB-468, 48 h, read-out: Activity
DU-145 = assay: Growth inhibition of human DU145 cells assessed as cell growth at 10^-7 M after 48 hrs by SRB assay; conditions: DU-145, 48 h, read-out: Activity
IGROV-1 = assay: Growth inhibition of human IGROV1 cells assessed as cell growth at 10^-8 M after 48 hrs by SRB assay; conditions: IGROV-1, 48 h, read-out: Activity
[15] = Growth inhibition of human BT549 cells assessed as cell growth at 10^-6 M after 48 hrs by SRB assay; conditions: BT-549, 48 h, read-out: Activity
Method in brief: (§2)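 Five-dose NCI panel protocol. Each dose (10^-4 to 10^-8 M, 10-fold steps) was given as 48 h continuous exposure, and protein was measured by SRB staining. Percentage growth at each level is [(Ti−Tz)/(C−Tz)]×100, where Tz is time-zero absorbance and C is untreated control.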

786-0 = assay: Growth inhibition of human 786-0 cells assessed as cell growth at 10^-4 M after 48 hrs by SRB assay; conditions: 786-0, 48 h, read-out: Activity; method in brief: as §2
[16] = Growth inhibition of human EKVX cells assessed as cell growth at 10^-5 M after 48 hrs by SRB assay; conditions: read-out: Activity
PC-3 = assay: Growth inhibition of human PC3 cells assessed as cell growth at 10^-6 M after 48 hrs by SRB assay; conditions: PC-3, 48 h, read-out: Activity
[17] = Growth inhibition of human HCC2998 cells assessed as cell growth at 10^-8 M after 48 hrs by SRB assay; conditions: HCC 2998, 48 h, read-out: Activity
[18] = Cytotoxicity against human EKVX cells after 48 hrs by SRB assay; method in brief: as §1
HT-29 = assay: Growth inhibition of human HT-29 cells assessed as cell growth at 10^-4 M after 48 hrs by SRB assay; conditions: HT-29, 48 h, read-out: Activity
[19] = read-out: LC50 (the source's name)
[20] = read-out: pLC50 (the source's name) (converted)

`Cc1ccc(-c2nc3ccc(Cl)cc3c(=O)n2/N=C/c2ccccc2)cc1` showed a growth at 10 µM (T47D) of 14%, a GI50 ([1]; read-out: GI50) of 4.54 µM and a CC50 [1, 19] of over 100 µM. The TGI ([1]; read-out: TGI) was over 100 µM, the GI50 ([1]; read-out: pGI50 (converted)) was 4.57 µM and the CC50 [1, 20] was over 100 µM. It also gave a TGI ([1]; read-out: pTGI) of over 100 µM, a growth at 0.1 µM (HCT-116 [2]) of 96% and a growth at 10 µM (SK-MEL-28 [3]) of 60%. It also gave a growth at 1 µM [4] of 85%, a growth at 10 µM (HOP-62 [5]) of 36% and a growth at 100 µM [6] of 15%. It also gave a growth at 100 µM [7] of 60%, a growth at 0.01 µM [8] of 98% and a growth at 1 µM [9] of 60%. For the same compound, the growth at 100 µM (SK-MEL-5) was 34%, the growth at 0.1 µM (MCF7) was 90% and the growth at 0.01 µM (SNB-75) was 87%. The GI50 (SK-MEL-28 [10]; read-out: GI50) was 20.6 µM, the CC50 (SK-MEL-28 [10]; [19]) was over 100 µM and the TGI (SK-MEL-28 [10]; read-out: TGI) was over 100 µM. For the same compound, the GI50 (SK-MEL-28 [10]; read-out: pGI50 (converted)) was 20.4 µM, the CC50 (SK-MEL-28 [10]; [20]) was over 100 µM and the TGI (SK-MEL-28 [10]; read-out: pTGI) was over 100 µM. The growth at 10 µM (HCT-116 [11]) was 37%, the growth at 10 µM [12] was 73% and the GI50 (NCI-H226; read-out: GI50) was 5.14 µM. The CC50 (NCI-H226; [19]) was over 100 µM, the TGI (NCI-H226; read-out: TGI) was over 100 µM and the GI50 (NCI-H226; read-out: pGI50 (converted)) was 5.13 µM. For the same compound, the CC50 (NCI-H226; [20]) was over 100 µM, the TGI (NCI-H226; read-out: pTGI) was over 100 µM and the GI50 (SW-620; read-out: GI50) was over 100 µM. For the same compound, the CC50 (SW-620; [19]) was over 100 µM, the TGI (SW-620; read-out: TGI) was over 100 µM and the GI50 (SW-620; read-out: pGI50 (converted)) was over 100 µM. It also gave a CC50 (SW-620; [20]) of over 100 µM, a TGI (SW-620; read-out: pTGI) of over 100 µM and a growth at 0.01 µM [13] of 87%. For the same compound, the growth at 1 µM (HOP-62 [14]) was 86%, the growth at 0.1 µM (MDA-MB-468) was 93% and the growth at 0.1 µM (DU-145) was 98%. It also gave a growth at 0.01 µM (IGROV-1) of 94%, a growth at 1 µM [15] of 103% and a growth at 100 µM (786-0) of 17%. It also gave a growth at 10 µM [16] of 34%, a growth at 1 µM (PC-3) of 86% and a growth at 0.01 µM [17] of 102%. The GI50 ([18]; read-out: GI50) was 4.15 µM, the CC50 [18, 19] was over 100 µM and the TGI ([18]; read-out: TGI) was over 100 µM. For the same compound, the GI50 ([18]; read-out: pGI50 (converted)) was 4.17 µM, the CC50 [18, 20] was over 100 µM and the TGI ([18]; read-out: pTGI) was over 100 µM. It also gave a growth at 100 µM (HT-29) of 45%.
